Laboratory results from ChEMBL document CHEMBL5608194, “Novel neuroprotective 5,6-dihydropyrido[2',1':2,3]imidazo[4,5-c]quinoline derivatives acting through cholinesterase inhibition and CB2 signaling modulation” (Eur J Med Chem, 2024).

Experiments:
[1] = system: SH-SY5Y; assay: Cytotoxicity against human SH-SY5Y cells assessed as cell death at 10 uM incubated for 72 hrs by propidium iodide staining based fluorescence assay; assay type: toxicity
Summary of the method: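 SH-SY5Y differentiated to neuron-like phenotype with 10 μM all-trans retinoic acid for 48 h, 20 000 cells/well. Compounds from DMSO stocks (DMSO ≤0.5 %) added, then 72 h exposure. Control wells lysed with 1 % Triton X-100 for 1 min, then all wells stained with propidium iodide for fluorescence read-out. Dead-cell proportion expressed relative to Triton X-100-treated control.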

[2] = system: SH-SY5Y; assay: Neuroprotective activity against ATRA-differentiated and MPP+ induced cell death in human SH-SY5Y cells assessed as cell death at 10 uM incubated for 24 hrs by propidium iodide staining based fluorescence assay (reference value: 100%); assay type: functional
Summary of the method: (§1)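 ATRA-differentiated SH-SY5Y co-treated with compound and 5 mM MPP+ for 24 h; cell death by propidium iodide fluorescence, MPP+-treated signal set to 100 %.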

[3] = system: SH-SY5Y; assay: Neuroprotective activity against ATRA-differentiated and 3-NPA induced cell death in human SH-SY5Y cells assessed as cell death at 1 uM incubated for 48 hrs by propidium iodide staining based fluorescence assay (reference value: 100%); assay type: functional
Summary of the method: (§2)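 ATRA-differentiated SH-SY5Y co-treated with compound and 20 mM 3-nitropropionic acid for 48 h; cell death by propidium iodide fluorescence, 3-NPA-treated signal set to 100 %.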

[4] = system: SH-SY5Y; assay: Neuroprotective activity against ATRA-differentiated and MPP+ induced cell death in human SH-SY5Y cells assessed as cell death at 1 uM incubated for 24 hrs by propidium iodide staining based fluorescence assay (reference value: 100%); assay type: functional; summary of the method: as §1
[5] = system: SH-SY5Y; assay: Neuroprotective activity against ATRA-differentiated and MPP+ induced cell death in human SH-SY5Y cells assessed as cell death at 0.1 uM incubated for 24 hrs by propidium iodide staining based fluorescence assay (reference value: 100%); assay type: functional; summary of the method: as §1
[6] = system: SH-SY5Y; assay: Neuroprotective activity against ATRA-differentiated and 3-NPA induced cell death in human SH-SY5Y cells assessed as cell death at 10 uM incubated for 48 hrs by propidium iodide staining based fluorescence assay (reference value: 100%); assay type: functional; summary of the method: as §2
[7] = system: SH-SY5Y; assay: Neuroprotective activity against ATRA-differentiated and 3-NPA induced cell death in human SH-SY5Y cells assessed as cell death at 0.1 uM incubated for 48 hrs by propidium iodide staining based fluorescence assay (reference value: 100%); assay type: functional; summary of the method: as §2

Cc1cccn2c3c(nc12)-c1ccccc1NC3(C)C
Activity [1]: 11% | Activity [2]: 70.8% | Activity [3]: 69.9% | Activity [4]: 48.6% | Activity [5]: 79.6% | Activity [6]: 56.4% | Activity [7]: 96.6%

c1ccc2c(c1)NC1(CCCC1)c1c-2nc2ccccn12
Activity [1]: 10.1% | Activity [2]: 42.6% | Activity [3]: 57.7% | Activity [4]: 28.2% | Activity [5]: 63.9% | Activity [6]: 54.5% | Activity [7]: 67.7%

c1ccc2c(c1)NC1(CCCCCC1)c1c-2nc2ccccn12
Activity [1]: 10.4% | Activity [2]: 73.6% | Activity [3]: 69.9% | Activity [4]: 28.6% | Activity [5]: 45.8% | Activity [6]: 69% | Activity [7]: 74%

CC1CCC2(CC1)Nc1ccccc1-c1nc3ccccn3c12 (centres undefined)
Activity [1]: 12% | Activity [2]: 97.3% | Activity [3]: 64.2% | Activity [4]: 33.6% | Activity [5]: 67.6% | Activity [6]: 64.5% | Activity [7]: 82.3%

CC1CCC2(CC1)Nc1ccccc1-c1nc3ccc(Br)cn3c12 (centres undefined)
Activity [1]: 9.3% | Activity [2]: 126.5% | Activity [3]: 71.3% | Activity [4]: 52.3% | Activity [5]: 74.2% | Activity [6]: 64% | Activity [7]: 92.1%

CC(=O)N[C@@H](CS)C(=O)O [ACETYLCYSTEINE]
Activity [3]: 80.8% | Activity [6]: 37% | Activity [7]: 95.5%

Cc1ccn2c3c(nc2c1)-c1ccccc1NC31CCCC1
Activity [1]: 10.4% | Activity [2]: 68.9% | Activity [3]: 59% | Activity [4]: 31.9% | Activity [5]: 73.1% | Activity [6]: 48.6% | Activity [7]: 86.9%

Cc1ccn2c3c(nc2c1)-c1ccccc1NC3(C)C
Activity [1]: 13% | Activity [2]: 59.7% | Activity [3]: 62.4% | Activity [4]: 46.1% | Activity [5]: 65.7% | Activity [6]: 52.9% | Activity [7]: 86.2%

Cc1ccn2c3c(nc2c1)-c1ccccc1NC31CCC(C)CC1 (centres undefined)
Activity [1]: 10.9% | Activity [2]: 105.9% | Activity [3]: 66.8% | Activity [4]: 38.4% | Activity [5]: 61.6% | Activity [6]: 67% | Activity [7]: 82.4%

Cc1cccn2c3c(nc12)-c1ccccc1NC31CCC(C)CC1 (centres undefined)
Activity [1]: 9% | Activity [2]: 94% | Activity [3]: 65% | Activity [4]: 53% | Activity [5]: 91.8% | Activity [6]: 64.5% | Activity [7]: 86%

Cc1cccn2c3c(nc12)-c1ccccc1NC31CCCCC1
Activity [1]: 9.2% | Activity [2]: 45.6% | Activity [3]: 66.1% | Activity [4]: 44.4% | Activity [5]: 77.7% | Activity [6]: 61.8% | Activity [7]: 76.6%

Brc1ccc2nc3c(n2c1)C1(CCCCCC1)Nc1ccccc1-3
Activity [1]: 13.5% | Activity [2]: 96.4% | Activity [3]: 81.4% | Activity [4]: 43.5% | Activity [5]: 56.5% | Activity [6]: 73.5% | Activity [7]: 90.7%

Cc1cccn2c3c(nc12)-c1ccccc1NC31CCCC1
Activity [1]: 8.2% | Activity [2]: 52.8% | Activity [3]: 65.3% | Activity [4]: 48% | Activity [5]: 86.7% | Activity [6]: 60.5% | Activity [7]: 79.2%

Cc1cccn2c3c(nc12)-c1ccccc1NC31CCCCCC1
Activity [1]: 9.3% | Activity [2]: 91.4% | Activity [3]: 71% | Activity [4]: 38.8% | Activity [5]: 67.2% | Activity [6]: 60.3% | Activity [7]: 83.8%
